Laboratory results reported in ChEMBL document CHEMBL1921684, “Targeting zymogen activation to control the matriptase-prostasin proteolytic cascade” (J Med Chem, 2011).
Calls of active or inactive are those of the source. The calls are words filed in the database; no cut-off is given here.

How the values were obtained:
[1] = target: T1, Suppressor of tumorigenicity 14 protein (Homo sapiens) (UniProt Q9Y5Y6); experiment: Inhibition of acid-induced matriptase activation in human HaCaT cells using mAb M69 after 30 mins by Western blot analysis; type: cell-based
T1 sequence (whole entry): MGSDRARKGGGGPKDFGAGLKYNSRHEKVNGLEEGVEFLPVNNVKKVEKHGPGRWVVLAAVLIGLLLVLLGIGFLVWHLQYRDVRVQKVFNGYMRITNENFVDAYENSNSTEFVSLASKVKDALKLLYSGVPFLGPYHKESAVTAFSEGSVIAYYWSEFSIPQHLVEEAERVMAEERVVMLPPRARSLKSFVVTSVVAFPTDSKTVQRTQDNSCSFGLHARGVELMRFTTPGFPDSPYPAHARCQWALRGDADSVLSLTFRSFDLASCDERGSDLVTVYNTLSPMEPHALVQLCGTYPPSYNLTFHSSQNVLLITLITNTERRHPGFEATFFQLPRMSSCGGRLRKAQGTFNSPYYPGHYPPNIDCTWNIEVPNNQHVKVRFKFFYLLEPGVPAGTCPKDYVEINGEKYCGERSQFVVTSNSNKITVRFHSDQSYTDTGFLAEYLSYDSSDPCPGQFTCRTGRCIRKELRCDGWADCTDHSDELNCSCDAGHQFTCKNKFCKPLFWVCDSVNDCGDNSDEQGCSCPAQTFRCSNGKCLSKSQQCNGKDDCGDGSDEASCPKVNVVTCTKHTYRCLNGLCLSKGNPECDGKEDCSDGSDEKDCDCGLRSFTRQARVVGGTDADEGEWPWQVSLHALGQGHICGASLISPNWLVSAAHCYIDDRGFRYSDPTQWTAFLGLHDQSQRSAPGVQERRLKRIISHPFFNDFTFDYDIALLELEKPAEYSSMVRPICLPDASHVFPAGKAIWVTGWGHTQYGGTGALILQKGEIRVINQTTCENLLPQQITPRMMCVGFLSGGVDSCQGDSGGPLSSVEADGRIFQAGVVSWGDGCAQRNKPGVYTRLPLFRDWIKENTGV
Procedure, shortened: (§1)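 HaCaT keratinocytes (DMEM, 10% FBS) incubated with compound in phosphate buffer pH 6.0 for 30 min at 4 °C, then 20 min at room temperature. Controls were PBS (no activation) and buffer alone. Lysates run non-reduced on 7.5% SDS-PAGE. Immunoblots probed with M24 (total matriptase), M69 (activated matriptase) and a polyclonal anti-prostasin antibody detecting the prostasin-HAI-1 complex.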

[2] = target: T1, Suppressor of tumorigenicity 14 protein (Homo sapiens); experiment: Inhibition of acid-induced matriptase activation in human 184A1N4 cells assessed as decrease in 120 kDa enzyme-HAI-1 complex using mAb M24 after 30 mins by Western blotting relative to untreated control; type: cell-based
Procedure, shortened: (§2)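 Intact 184 A1N4 cells pre-treated with compound in 150 mM sodium phosphate pH 6.0 for 30 min at 4 °C, then held 20 min at room temperature to drive activation. PBS served as non-activation control and buffer alone as activation control. Cells lysed in PBS with 1 mM DTNB and 1% Triton X-100. Non-reduced, unboiled lysates run on 7.5% SDS-PAGE. Blots probed with M24 (70-kDa latent form, 120-kDa matriptase-HAI-1 complex) or M69 (activated matriptase); triplicate.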

[3] = target: T1, Suppressor of tumorigenicity 14 protein (Homo sapiens); experiment: Inhibition of acid-induced matriptase activation in human HaCaT cells using mAb M24 after 30 mins by Western blot analysis; type: cell-based; procedure, shortened: as §1
[4] = target: T1, Suppressor of tumorigenicity 14 protein (Homo sapiens); experiment: Inhibition of acid-induced matriptase activation in human 184A1N4 cells assessed as decrease in 120 kDa enzyme-HAI-1 complex using mAb M24 at 5 uM after 30 mins by Western blotting relative to untreated control; type: cell-based; procedure, shortened: as §2
[5] = target: T1, Suppressor of tumorigenicity 14 protein (Homo sapiens); experiment: Inhibition of acid-induced matriptase activation in human 184A1N4 cells assessed as increase in 70 kDa latent matriptase using mAb M24 at 5 uM after 30 mins by Western blotting; type: cell-based; procedure, shortened: as §2
[6] = target: T1, Suppressor of tumorigenicity 14 protein (Homo sapiens); experiment: Inhibition of acid-induced matriptase activation in human 184A1N4 cells assessed as increase in 70 kDa latent matriptase using mAb M24 after 30 mins by Western blotting; type: cell-based; procedure, shortened: as §2
[7] = target: T2, Suppressor of tumorigenicity 14 protein (Homo sapiens, UniProt Q9Y5Y6); experiment: Inhibition of acid-induced matriptase activation in human 184A1N4 cells using mAb M69 by cell-based ELISA like assay
T2 sequence (Q9Y5Y6 whole entry): T1 sequence (whole entry)
Procedure, shortened: (§3)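 184 A1N4 cells seeded at 8×10^4 cells/well 24 h ahead. Compound in pH 6.0 sodium phosphate buffer, 30 min at 4 °C, then 20 min at room temperature. Cells fixed in 4% formaldehyde with 0.1% Triton for 20 min. Activated matriptase detected with mAb M69, HRP anti-mouse IgG and TMB; A450. […] Screening used 5 μM final per compound in 1% DMSO.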

[8] = target: T1, Suppressor of tumorigenicity 14 protein (Homo sapiens); experiment: Inhibition of acid-induced matriptase activation in human 184A1N4 cell homogenate using mAb M69 after 30 mins by Western blot analysis
Procedure, shortened: (§4)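 Insoluble fraction of 184 A1N4 cell homogenates (made in PBS, collected by centrifugation) preincubated with compound in 150 mM sodium phosphate pH 6.0 for 30 min at 4 °C. Activation then induced for 20 min at room temperature. Non-reduced, unboiled samples run on 7.5% SDS-PAGE. Immunoblot probed with mAb M24 (total matriptase) or M69 (activated matriptase); chemiluminescent detection; triplicate.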

[9] = target: T1, Suppressor of tumorigenicity 14 protein (Homo sapiens); experiment: Inhibition of acid-induced matriptase-mediated prostasin activation in human HaCaT cells assessed as decrease in prostatin-HAI-1 complex after 30 mins by Western blot analysis; type: cell-based; procedure, shortened: as §1
[10] = target: T1, Suppressor of tumorigenicity 14 protein (Homo sapiens); experiment: Inhibition of acid-induced matriptase activation in human 184A1N4 cells assessed as decrease in 120 kDa enzyme-HAI-1 complex using mAb M69 after 30 mins by Western blotting; type: cell-based; procedure, shortened: as §2
[11] = target: T1, Suppressor of tumorigenicity 14 protein (Homo sapiens); experiment: Inhibition of acid-induced matriptase activation in human 184A1N4 cell homogenate using mAb M24 after 30 mins by Western blot analysis; procedure, shortened: as §4
[12] = target: T1, Suppressor of tumorigenicity 14 protein (Homo sapiens); experiment: Inhibition of acid-induced matriptase activation in human 184A1N4 cells using mAb M69 after 20 mins by Western blotting; type: cell-based; procedure, shortened: as §2
[13] = target: T1, Suppressor of tumorigenicity 14 protein (Homo sapiens); experiment: Inhibition of acid-induced matriptase activation in human 184A1N4 cells using mAb M69 after 20 mins by cell-based ELISA-like assay; procedure, shortened: as §3
[14] = target: T1, Suppressor of tumorigenicity 14 protein (Homo sapiens); experiment: Inhibition of acid-induced matriptase activation in human 184A1N4 cells using mAb M24 after 20 mins by Western blotting; type: cell-based; procedure, shortened: as §2
[15] = target: T1, Suppressor of tumorigenicity 14 protein (Homo sapiens); experiment: Inhibition of acid-induced matriptase activation in human 184A1N4 cells using mAb M69 at 5 uM by cell-based ELISA like assay; procedure, shortened: as §3
[16] = target: T1, Suppressor of tumorigenicity 14 protein (Homo sapiens); experiment: Inhibition of acid-induced matriptase activation in human 184A1N4 cells assessed as enzyme-HAI-1 complex using mAb M24 at 5 uM after 30 mins by Western blotting; type: cell-based; procedure, shortened: as §2

SMILES	IC50 [7] [µM]	inhibition [8]	inhibition [10]	inhibition [11]	further results
Cc1nc(N2C(=O)C(O)=C(C(=O)c3cccs3)C2c2cccs2)sc1C (stereo unspecified)	2.6	Dose-dependent effect	Active	Dose-dependent effect	inhibition [1]: Dose-dependent effect; inhibition [2]: Dose-dependent effect; inhibition [3]: Dose-dependent effect; inhibition [4]: Active; inhibition [5]: Active; inhibition [6]: Dose-dependent effect; inhibition [9]: Dose-dependent effect
Cc1nc(N2C(=O)C(O)=C(C(=O)c3cccs3)C2c2ccccc2)sc1C (stereo unspecified)	7	Dose-dependent effect	Active	Dose-dependent effect	
[Cl-].[Na+]					inhibition [12]: Dose-dependent effect; inhibition [13]: Dose-dependent effect; inhibition [14]: Dose-dependent effect
Cc1nc(N2C(=O)C(O)=C(C(=O)c3ccccc3)C2c2cccs2)sc1C (stereo unspecified)	21.8	Dose-dependent effect		Dose-dependent effect	
O=C(C1=C(O)C(=O)N(c2nccs2)C1c1cccs1)c1cccs1 (stereo unspecified)	9.8	Dose-dependent effect		Dose-dependent effect	inhibition [15]: Active; inhibition [16]: Active
